In general, IC50 refers to the point on the concentration scale where inhibition reaches its midpoint. For orientation: Ki means a dissociation constant, usually derived from enzyme kinetics or from competition with a known ligand. Read a low Ki as tighter binding.

Data on nine molecules can be found in ChEMBL document CHEMBL3259714, “Pyrazolo[4,3-e][1,2,4]triazine sulfonamides as carbonic anhydrase inhibitors with antitumor activity” (Bioorg Med Chem, 2014).

Sequence of Carbonic anhydrase 1 (P00915 whole entry): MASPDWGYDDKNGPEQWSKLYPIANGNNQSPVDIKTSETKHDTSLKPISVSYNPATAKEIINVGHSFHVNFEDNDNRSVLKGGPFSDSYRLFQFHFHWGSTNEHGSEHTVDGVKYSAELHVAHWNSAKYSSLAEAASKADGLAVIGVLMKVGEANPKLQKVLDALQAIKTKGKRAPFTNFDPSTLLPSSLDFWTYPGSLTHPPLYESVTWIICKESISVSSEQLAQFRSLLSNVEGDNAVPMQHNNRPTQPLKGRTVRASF
Sequence of Carbonic anhydrase 12 (O43570 whole entry): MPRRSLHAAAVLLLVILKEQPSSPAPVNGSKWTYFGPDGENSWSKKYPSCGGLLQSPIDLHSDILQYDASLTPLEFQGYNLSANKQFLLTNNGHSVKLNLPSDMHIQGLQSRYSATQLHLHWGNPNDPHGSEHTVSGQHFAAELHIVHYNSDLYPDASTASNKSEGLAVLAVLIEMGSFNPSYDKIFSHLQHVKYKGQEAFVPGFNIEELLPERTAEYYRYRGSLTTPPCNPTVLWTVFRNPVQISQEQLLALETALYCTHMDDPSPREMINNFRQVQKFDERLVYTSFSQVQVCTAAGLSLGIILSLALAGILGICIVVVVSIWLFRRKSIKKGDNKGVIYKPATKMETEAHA

One test has as its system MDA-MB-231. As to the kind of experiment: Cytostatic activity against human MDA-MB-231 cells assessed as inhibition of DNA synthesis after 24 hrs by [3H]thymidine incorporation assay. The format is functional, cell-based.
Details: not given
The method, boiled down:
(§1)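 Cells kept in DMEM with 10% FBS and penicillin/streptomycin at 37 °C. Seeded in 6-well plates and grown to about 80% confluency, in DMEM without phenol red with 10% CPSR1. Exposed to a range of concentrations plus 0.5 μCi [³H]-thymidine for 24 h at 37 °C. Cells trypsinized and washed with cold PBS until wash dpm matched the reagent control. Uptake counted by liquid scintillation as dpm/well. IC50 is mean ± S.D. of four independent experiments.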
In general terms: Dividing cells build labelled thymidine or BrdU into new DNA.
As for `CCOc1ccc(S(=O)(=O)N2CCNCC2)cc1-c1nnc2c(n1)c(C)nn2C`, the IC50 was determined as 164 µM and the inhibition entry is “Dose-dependent effect”.

Regarding `Cc1nn(C)c2nnc(Nc3ccc(S(=O)(=O)N4CCCC4)cc3)nc12`, the inhibition entry was “Dose-dependent effect”.

Turning to `Cc1nn(C)c2nnc(Nc3ccc(S(=O)(=O)N4CCCNCC4)cc3)nc12`, the inhibition entry was “Dose-dependent effect”.

`CCOc1ccc(S(=O)(=O)NCCO)cc1-c1nnc2c(n1)c(C)nn2C`: the IC50 is above 200 µM and the inhibition result is “Dose-dependent effect”.

Turning to `Cc1nn(C)c2nnc(Nc3ccc(S(=O)(=O)NCCN)cc3)nc12`, the inhibition entry was “Dose-dependent effect”.

Turning to `CCOc1ccc(S(=O)(=O)N2CCOCC2)cc1-c1nnc2c(n1)c(C)nn2C`, the IC50 turned out to be 160 µM and the inhibition result was “Dose-dependent effect”.

With `Cc1nn(C)c2nnc(Nc3ccc(S(=O)(=O)N4CCN(C)CC4)cc3)nc12`, the inhibition result is “Dose-dependent effect”.

Take `Cc1nn(C)c2nnc(Nc3ccc(S(=O)(=O)N4CCOCC4)cc3)nc12`: the inhibition entry is “Dose-dependent effect”.

In the case of `CCOc1ccc(S(=O)(=O)N2CCCNCC2)cc1-c1nnc2c(n1)c(C)nn2C`, the IC50 worked out at 115 µM and the inhibition result was “Dose-dependent effect”.

The next test deals with Carbonic anhydrase 2 (Homo sapiens, UniProt P00918). Nature of the test: Inhibition of human carbonic anhydrase 2-mediated CO2 hydration preincubated for 15 mins by stopped-flow assay.
Details: not given
For the molecule `Cc1nn(C)c2nnc(Nc3ccc(S(=O)(=O)N4CCCC4)cc3)nc12`, the Ki stood at 0.0063 µM.

`Cc1nn(C)c2nnc(Nc3ccc(S(=O)(=O)N4CCCNCC4)cc3)nc12` registered a Ki of 0.918 µM.

`Cc1nn(C)c2nnc(Nc3ccc(S(=O)(=O)NCCN)cc3)nc12` returned a Ki of 0.0621 µM.

`Cc1nn(C)c2nnc(Nc3ccc(S(=O)(=O)N4CCN(C)CC4)cc3)nc12` came in with a Ki of 0.667 µM.

The next test relates to MCF7. Nature of the test: Inhibition of collagen synthesis in human MCF7 cells assessed as 5-[3H]-proline incorporation into proteins susceptible to action of bacterial collagenase after 24 hrs. The format is functional, cell-based.
Details: not given
The method, boiled down:
(§2)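 Cells labelled 24 h in growth medium with 5-[³H]proline (5 μCi/mL, 28 Ci/mmol) at a range of compound concentrations. Collagen share of incorporated label found by digesting proteins with purified Clostridium histolyticum collagenase (Peterkofsky method). Cell and medium fractions combined. IC50 is the mean ± S.D. of three independent experiments run in duplicate.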
With `Cc1nn(C)c2nnc(Nc3ccc(S(=O)(=O)N4CCCC4)cc3)nc12`, the IC50 was above 200 µM.

In the case of `Cc1nn(C)c2nnc(Nc3ccc(S(=O)(=O)N4CCCNCC4)cc3)nc12`, the IC50 turned out to be 133 µM.

Take `Cc1nn(C)c2nnc(Nc3ccc(S(=O)(=O)NCCN)cc3)nc12`: the concentration for half-maximal inhibition (IC50) turned out to be 112 µM.

`Cc1nn(C)c2nnc(Nc3ccc(S(=O)(=O)N4CCN(C)CC4)cc3)nc12`: the IC50 was 47 µM.

For the molecule `Cc1nn(C)c2nnc(Nc3ccc(S(=O)(=O)N4CCOCC4)cc3)nc12`, the IC50 was above 200 µM.

Another test has as its target Carbonic anhydrase 1 (Homo sapiens, UniProt P00915). Nature of the test: Inhibition of human carbonic anhydrase 1-mediated CO2 hydration preincubated for 15 mins by stopped-flow assay.
Details: not given
Take `Cc1nn(C)c2nnc(Nc3ccc(S(=O)(=O)N4CCCC4)cc3)nc12`: the Ki was above 50 µM.

Molecule `Cc1nn(C)c2nnc(Nc3ccc(S(=O)(=O)N4CCCNCC4)cc3)nc12` gave a Ki above 50 µM.

For `Cc1nn(C)c2nnc(Nc3ccc(S(=O)(=O)NCCN)cc3)nc12`, the Ki was above 50 µM.

Consider `Cc1nn(C)c2nnc(Nc3ccc(S(=O)(=O)N4CCN(C)CC4)cc3)nc12`, for which the Ki is above 50 µM.

The next test concerns MCF7. Nature of the test: Cytostatic activity against human MCF7 cells assessed as inhibition of DNA synthesis after 24 hrs by [3H]thymidine incorporation assay. The format is functional, cell-based.
Details: not given
In a few lines: as §1
In the case of `CCOc1ccc(S(=O)(=O)N2CCNCC2)cc1-c1nnc2c(n1)c(C)nn2C`, the IC50 worked out at 150 µM and the inhibition result is “Dose-dependent effect”.

Regarding `Cc1nn(C)c2nnc(Nc3ccc(S(=O)(=O)N4CCCC4)cc3)nc12`, the inhibition result was “Dose-dependent effect”.

`Cc1nn(C)c2nnc(Nc3ccc(S(=O)(=O)N4CCCNCC4)cc3)nc12`: the inhibition entry was “Dose-dependent effect”.

`CCOc1ccc(S(=O)(=O)NCCO)cc1-c1nnc2c(n1)c(C)nn2C`: the IC50 is above 200 µM and the inhibition result was “Dose-dependent effect”.

With `Cc1nn(C)c2nnc(Nc3ccc(S(=O)(=O)NCCN)cc3)nc12`, the inhibition entry is “Dose-dependent effect”.

For `CCOc1ccc(S(=O)(=O)N2CCOCC2)cc1-c1nnc2c(n1)c(C)nn2C`, the IC50 was determined as 148 µM and the inhibition result is “Dose-dependent effect”.

For the molecule `Cc1nn(C)c2nnc(Nc3ccc(S(=O)(=O)N4CCN(C)CC4)cc3)nc12`, the inhibition entry was “Dose-dependent effect”.

In the case of `Cc1nn(C)c2nnc(Nc3ccc(S(=O)(=O)N4CCOCC4)cc3)nc12`, the inhibition result was “Dose-dependent effect”.

As for `CCOc1ccc(S(=O)(=O)N2CCCNCC2)cc1-c1nnc2c(n1)c(C)nn2C`, the IC50 is 129 µM and the inhibition result is “Dose-dependent effect”.

Another test concerns MDA-MB-231. As to the kind of experiment: Inhibition of collagen synthesis in human MDA-MB-231 cells assessed as 5-[3H]-proline incorporation into proteins susceptible to action of bacterial collagenase after 24 hrs.
Details: not given
The format is functional, cell-based. In a few lines: as §2
`Cc1nn(C)c2nnc(Nc3ccc(S(=O)(=O)N4CCCC4)cc3)nc12`: the IC50 was above 200 µM.

Turning to `Cc1nn(C)c2nnc(Nc3ccc(S(=O)(=O)N4CCCNCC4)cc3)nc12`, the IC50 was found to be 135 µM.

In the case of `Cc1nn(C)c2nnc(Nc3ccc(S(=O)(=O)NCCN)cc3)nc12`, the IC50 is 95 µM.

On to `Cc1nn(C)c2nnc(Nc3ccc(S(=O)(=O)N4CCN(C)CC4)cc3)nc12`, for which the IC50 amounted to 58 µM.

`Cc1nn(C)c2nnc(Nc3ccc(S(=O)(=O)N4CCOCC4)cc3)nc12`: the IC50 is above 200 µM.

The subject of another test is MCF7. Nature of the test: Cytotoxicity against human MCF7 cells assessed as growth inhibition after 24 hrs by MTT assay. The test is classed as functional, cell-based.
Details: not given
In a few lines:
(§3)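 Confluent cells in 6-well plates treated 24 h with a range of concentrations, then washed with PBS. MTT (0.5 mg/ml in PBS) added for 4 h at 37 °C, 5% CO₂. Dye dissolved in 0.1 mol/l HCl in isopropanol and read at 570 nm. Viability given as % of untreated control, run in triplicate. IC50 taken from dose-response curves as 50% viable cells versus control.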
Regarding `CCOc1ccc(S(=O)(=O)N2CCNCC2)cc1-c1nnc2c(n1)c(C)nn2C`, the “growth inhibition (GI)” value is “Dose-dependent effect”.

On to `CCOc1ccc(S(=O)(=O)NCCO)cc1-c1nnc2c(n1)c(C)nn2C`, for which the “growth inhibition (GI)” value is “Dose-dependent effect”.

Regarding `CCOc1ccc(S(=O)(=O)N2CCOCC2)cc1-c1nnc2c(n1)c(C)nn2C`, the “growth inhibition (GI)” value is “Dose-dependent effect”.

As to `CCOc1ccc(S(=O)(=O)N2CCCNCC2)cc1-c1nnc2c(n1)c(C)nn2C`, the “growth inhibition (GI)” value was “Dose-dependent effect”.

Still in this test, the particulars now being: MCF7, 24 h.
Turning to `CCOc1ccc(S(=O)(=O)N2CCNCC2)cc1-c1nnc2c(n1)c(C)nn2C`, the IC50 was determined as 172 µM.

Turning to `CCOc1ccc(S(=O)(=O)NCCO)cc1-c1nnc2c(n1)c(C)nn2C`, the IC50 is above 200 µM.

Turning to `CCOc1ccc(S(=O)(=O)N2CCOCC2)cc1-c1nnc2c(n1)c(C)nn2C`, the IC50 came to 181 µM.

For `CCOc1ccc(S(=O)(=O)N2CCCNCC2)cc1-c1nnc2c(n1)c(C)nn2C`, the IC50 was 123 µM.

For a further test, the system named is MDA-MB-231. As to the kind of experiment: Cytotoxicity against human MDA-MB-231 cells assessed as growth inhibition after 24 hrs by MTT assay.
Details: not given
The test is classed as functional, cell-based. In a few lines:
as §3
On the technique in general: Tetrazolium dyes change colour on reduction, which living cells bring about.
As for `CCOc1ccc(S(=O)(=O)N2CCNCC2)cc1-c1nnc2c(n1)c(C)nn2C`, the “growth inhibition (GI)” value is “Dose-dependent effect”.

Turning to `CCOc1ccc(S(=O)(=O)NCCO)cc1-c1nnc2c(n1)c(C)nn2C`, the “growth inhibition (GI)” value is “Dose-dependent effect”.

As for `CCOc1ccc(S(=O)(=O)N2CCOCC2)cc1-c1nnc2c(n1)c(C)nn2C`, the “growth inhibition (GI)” value was “Dose-dependent effect”.

Consider `CCOc1ccc(S(=O)(=O)N2CCCNCC2)cc1-c1nnc2c(n1)c(C)nn2C`, for which the “growth inhibition (GI)” value is “Dose-dependent effect”.

Staying with this test, now noted: MDA-MB-231, 24 h.
As for `CCOc1ccc(S(=O)(=O)N2CCNCC2)cc1-c1nnc2c(n1)c(C)nn2C`, the IC50 came out at 182 µM.

For `CCOc1ccc(S(=O)(=O)NCCO)cc1-c1nnc2c(n1)c(C)nn2C`, the IC50 is above 200 µM.

`CCOc1ccc(S(=O)(=O)N2CCOCC2)cc1-c1nnc2c(n1)c(C)nn2C`: the half-inhibitory concentration (IC50) is 189 µM.

Consider `CCOc1ccc(S(=O)(=O)N2CCCNCC2)cc1-c1nnc2c(n1)c(C)nn2C`, for which the concentration for half-maximal inhibition (IC50) is 130 µM.

Another test concerns the target Carbonic anhydrase 12 (Homo sapiens, UniProt O43570). As to the kind of experiment: Inhibition of human carbonic anhydrase 12-mediated CO2 hydration preincubated for 15 mins by stopped-flow assay.
Details: not given
On to `Cc1nn(C)c2nnc(Nc3ccc(S(=O)(=O)N4CCCC4)cc3)nc12`, for which the Ki is 0.0081 µM.

As to `Cc1nn(C)c2nnc(Nc3ccc(S(=O)(=O)N4CCCNCC4)cc3)nc12`, affinity was put at a Ki of 0.0059 µM.

Molecule `Cc1nn(C)c2nnc(Nc3ccc(S(=O)(=O)NCCN)cc3)nc12` gave a Ki of 0.0071 µM.

On to `Cc1nn(C)c2nnc(Nc3ccc(S(=O)(=O)N4CCN(C)CC4)cc3)nc12`, for which the Ki is 0.0053 µM.

The target of a further test is Carbonic anhydrase 9 (Homo sapiens, UniProt Q16790). As to the kind of experiment: Inhibition of human carbonic anhydrase 9-mediated CO2 hydration preincubated for 15 mins by stopped-flow assay.
Details: not given
As for `Cc1nn(C)c2nnc(Nc3ccc(S(=O)(=O)N4CCCC4)cc3)nc12`, the Ki was determined as 0.652 µM.

`Cc1nn(C)c2nnc(Nc3ccc(S(=O)(=O)N4CCCNCC4)cc3)nc12` yielded a Ki above 50 µM.

Turning to `Cc1nn(C)c2nnc(Nc3ccc(S(=O)(=O)NCCN)cc3)nc12`, affinity was put at a Ki of 0.0237 µM.

Take `Cc1nn(C)c2nnc(Nc3ccc(S(=O)(=O)N4CCN(C)CC4)cc3)nc12`: the Ki was above 50 µM.
